DENV2 CPE: protects cells from dengue virus 2 cytopathic effect. DENV2-infected cells, cytopathic effect rescue, plate reader. CPE inhibition, % at 9.99 µM. 350,000 tested, 1.7% active. AID 651640; in the data active = CPE inhibition above about 20%, passing the limit was not always enough; inconclusive = no clear call, values can overlap the other calls; tested in BHK-21 cells;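 also: 0% = median of neutral control wells and 100% = median of positive control wells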
Cneo AK release: Cryptococcus neoformans lysis via adenylate kinase release. C. neoformans lysis, adenylate kinase release luminescence, 4 h; normalised: neutral wells 0, clomiphene wells 100. lysis activity, % at 15 µM. 360,000 tested, 0.2% active. AID 651654;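 active = mean lysis activity across replicates of at least 80%, whatever share of replicates individually reach that level; inactive = mean lysis activity below 80%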
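read-out = cell lysis signal | test system = log-phase Cryptococcus neoformans yeast cells | input = cells at 5 × 10^6 per mL | medium = fresh YPD growth medium | signal = luminescent adenylate kinase detection reagent | timing = 4 h at 37 °C static, read 1 h later | dosing = single dose | controls = Clomiphene as positive lysis control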
miR-122 sensor: miR-122 inhibition in Huh7 cells. Huh7 miR-122 Renilla luciferase sensor, 48 h; neutral wells = 0, positive control = 100. activation (reporter increase), % at 12.5 µM. 340,000 tested, 0.3% active. AID 602342;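 active = mean replicate activation score at least 90 and every replicate individually at or above 90; inconclusive = only one of the two criteria met; inactive = neither criterion met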;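 also: higher luciferase means less miR-122 activity so hits act as miR-122 inhibitors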
E-selectin induc: induces E-selectin expression in human endothelial cells. P16581. HUVEC E-selectin immunofluorescence imaging; normalized: neutral wells 0, TNF-alpha wells 100. activation, % at 7.58 µM. 260,000 tested, 0.37% active. AID 686992;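 active = mean E-selectin-positive cell signal at least 10% of the positive control, reached in at least 60% of replicates, without over 20% cell loss; inconclusive = no rule given, readout overlaps actives, possibly toxicity-flagged; inactive = the rest, including those meeting only one limit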
Target sequence (P16581 whole entry, looked up): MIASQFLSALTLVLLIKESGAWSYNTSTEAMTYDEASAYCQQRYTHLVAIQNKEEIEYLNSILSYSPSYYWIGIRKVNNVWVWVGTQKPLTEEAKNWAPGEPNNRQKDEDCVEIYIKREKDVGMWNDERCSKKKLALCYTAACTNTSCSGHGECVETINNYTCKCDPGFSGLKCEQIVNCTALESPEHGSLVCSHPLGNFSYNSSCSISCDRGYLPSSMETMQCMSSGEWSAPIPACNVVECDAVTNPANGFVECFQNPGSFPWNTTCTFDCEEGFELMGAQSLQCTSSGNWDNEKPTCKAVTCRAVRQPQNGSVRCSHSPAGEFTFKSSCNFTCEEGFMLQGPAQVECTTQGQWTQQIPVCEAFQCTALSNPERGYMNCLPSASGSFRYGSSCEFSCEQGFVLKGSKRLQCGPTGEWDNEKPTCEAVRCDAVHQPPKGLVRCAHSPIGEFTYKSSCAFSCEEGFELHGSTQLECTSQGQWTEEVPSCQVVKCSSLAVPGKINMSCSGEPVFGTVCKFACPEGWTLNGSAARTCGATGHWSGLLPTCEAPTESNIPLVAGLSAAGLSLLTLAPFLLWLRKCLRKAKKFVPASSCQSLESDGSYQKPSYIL
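System: HUVEC, human umbilical vein endothelial cells; quantity: 3,000 cells/well; buffer or medium: EGM-2 medium, gelatin-coated wells; dosing: single-point compound dose; detection: immunofluorescence imaging; evaluation: % PE-positive cells; benchmarks: TNF-alpha, DMSO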
rRNA inh HTS: selective bacterial rRNA inhibition in E. coli; E. coli WT GFP vs humanized-ribosome RFP mutants, fluorescence, 24 h; stronger effect = lower value; DMSO median 0, no signal -100; GFP signal change (wild-type ribosome), % (test concentration not listed); 350,000 tested, 1.6% active;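 active = significant combined selectivity score with lowered wild-type GFP, culture density cut under 30%, mutant RFP and density less affected; inactive = any of these conditions unmet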
AID977621: growth inhibition of wild-type GFP E. coli, dose response, H69 mutant RFP, cherry-pick; E. coli wild-type GFP strain growth, fluorescence, 24 h; activity change, negative = inhibition at 50 µM; 1,900 tested, under 10 active; AID 977621; shares compounds with rRNA inh HTS;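 active = Wild-type ribosome reporter drop at least double the humanized mutant ribosome reporter drop, growth loss under a set limit; inconclusive = no clear call, values can overlap the other calls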;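 also: wild-type GFP and H69 mutant RFP strains grown together 50/50 in each well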
AID977628: growth of wild-type and h24-humanized E. coli strains – h24 mutant RFP vs wild-type GFP, cherry-pick, dose response | 1,900 tested, under 10 active | activity change, negative = inhibition at 50 µM | shares compounds with rRNA inh HTS | E. coli WT GFP strain growth, fluorescence, 24 h | AID 977628;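 active = compound lowering the normal-ribosome reporter at least twice as much as the humanized-ribosome reporter, growth loss under a set limit; inconclusive = no clear call, values can overlap the other calls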;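 also: wild-type GFP and h24 humanized RFP strains co-cultured 1 to 1 per well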
An asterisk follows results filed as active; ? = inconclusive; . = not tested or not shown; [ ] = another dose, or the depositor's remark. In the library only some 3.1% were active in any assay of this set; here they are far more common.

SMILES	DENV2 CPE	Cneo AK release	miR-122 sensor	E-selectin induc	rRNA inh HTS	AID977621	AID977628
COc1ccc(C(=O)Nc2nc3ccc(OC)cc3s2)cc1	?	-1.8	.	0.0	-31.6*	.	?
COCC(=O)N1[C@@H](CO)[C@H](c2ccccc2)C12CN(C(=O)NC1CCCC1)C2	-4.4	.	.	0.0	2.3	.	.
C[C@H](C(=O)N(C)C[C@H]1OCc2ccccc2-c2ccccc2C(=O)N([C@H](C)CO)C[C@@H]1C)c1ccccc1	.	.	.	.	-2.4	.	.
COc1ccc(OC)c(S(=O)(=O)NC2CC2)c1	1.8	-0.3	7.2	1.0	5.8	.	.
Nc1cc([N+](=O)[O-])ccc1Nc1ccc(O)cc1	-4.1	0.0	-16.3	0.1	-24.1*	.	?
Cc1cc(C(=O)N[C@H](c2ccccc2)[C@@]2(C)C[C@@H]2[C@@H](C)C(=O)Nc2ccc3ccccc3c2)no1	?	-1.5	-0.5	23.4	-6.2	.	.
CCNC(=O)C1(C)CCCN(Cc2cccc3ccccc23)C1 (stereo not drawn)	1.1	-0.5	-5.8	0.9	-22.8*	.	?
O=S(=O)(NC1CC1)c1ccc(S(=O)(=O)N2CCc3ccccc32)cc1	.	-1.2	-3.5	.	-19.9*	-1.52	.
CN(C)C(=O)C[C@@H]1C[C@H]2c3cc(NS(=O)(=O)c4ccccc4)ccc3O[C@H]2[C@@H](CO)O1	-0.2	-1.4	-4.3[16.7 µM]	-0.6	-0.6	.	.
Nc1ccccc1Nc1ccc([N+](=O)[O-])cc1[N+](=O)[O-]	3.3	.	.	-0.8	-24.4*	-16.9	-18.7
CCC1(C)Cc2ccccc2-c2nc(NCCO)[nH]c(=O)c21 (stereo not drawn)	.	7.5	.	.	-40.3	.	.
COc1ccc(NC(=O)Nc2cccc3c2O[C@@H](CN(C)S(=O)(=O)c2ccc(Cl)cc2)[C@H](C)CN([C@@H](C)CO)C3=O)cc1	4.7	3.3	2.7[16.7 µM]	-0.2	-2.3	-19.6	.
CC1Cc2cc(S(=O)(=O)N3CCN(c4cccc(Cl)c4)CC3)ccc2N1C(=O)C1CC1 (stereo not drawn)	-3.5	-1.7	-3.3	.	-25.5*	-5.45	-8.8
COC(=O)c1ccc2nc(-c3cccc(Br)c3)c(Cc3ccccc3OC)n2c1	-3.8	.	.	.	.	.	.
CCC1CCCCN1C(=O)CSc1nnc(-c2cccc(Cl)c2)o1 (stereo not drawn)	-6.3	-2.9	3.8	.	-25.5*	-11.7	-14.5
N#Cc1ccccc1NC(=O)COC(=O)C1CCN(C(=O)c2ccc(Cl)cc2)CC1	-6.4	-1.8	-12.3	0.4	3.0	.	.
COc1ccc(CN2[C@@H]3CN(C(=O)Nc4ccc(F)cc4)c4ccccc4[C@@H]3[C@@H]2CO)cc1	-6.6	-0.3	0.0[16.7 µM]	0.0	-6.9	.	.
COc1ccc(C(=O)COc2ccc(F)cc2)c(O)c1	-1.9	-3.0	-8.5	1.6	-21.4*	0.437	-8.93
CNC(=O)c1ccsc1NC(=O)c1ccc2c(c1)CCCC2	-13.9	-6.0	-2.0	1.3	-25.8*	?	.
CCn1c(-c2cc(-c3ccc(OC(C)C)cc3)nc3ccccc23)n[nH]c1=S	0.2	-15.3	4.4	.	-28.5*	.	?
C/C(=N\NC(=O)c1nnn(-c2nonc2N)c1-c1cccs1)c1cccnc1	1.2	1.1	-6.6	.	8.9	.	.
COc1ccc(NC(=O)N(C)C[C@@H]2Oc3ccc(NC(=O)Nc4ccccc4)cc3C(=O)N([C@@H](C)CO)C[C@H]2C)cc1	?	-3.3	4.4[16.7 µM]	-0.3	1.3	.	.
CS(=O)(=O)Nc1ccccc1C(=O)NCCSc1ccccc1	-2.0	-3.4	-3.3	0.0	-22.2*	1.26	-8.11
C=C(C)Cn1c(SCC(=O)O)nc2c1c(=O)[nH]c(=O)n2C	-2.3	4.2	-2.4	.	-12.4*	?	?
Cc1ccsc1C(=O)OCC(=O)N1CCc2ccccc2C1	?	-7.4	-9.8	-1.2	-22.3*	-8.93	.
SMILES	DENV2 CPE	Cneo AK release	miR-122 sensor	E-selectin induc	rRNA inh HTS	AID977621	AID977628
Cc1cccc(CC2CC(=O)N(c3nc4ccccc4s3)C2=O)c1 (stereo not drawn)	-1.1	0.3	-0.9	.	-8.4	.	.
Cc1ccc(C)c(-c2[nH]ncc2CN2CCCC(CO)(Cc3ccccc3C)C2)c1 (stereo not drawn)	-0.3	.	.	-1.0	-30.4*	-8.88	.
C[C@H]1CCCCO[C@H](CN(C)C(=O)c2ccncc2)[C@@H](C)CN([C@@H](C)CO)C(=O)c2cc(NS(C)(=O)=O)ccc2O1	9.8	-1.9	-1.9[16.7 µM]	-0.2	1.3	.	.
CC=Cc1ccc2n(c1=O)C[C@H]1[C@H](CO)[C@@H](C(=O)NC3CCC3)[C@@H]2N1C(=O)c1cnccn1 (mixture of isomers)	-5.3	.	.	0.1	-1.4	.	.
COc1cc(Br)cc(CN2CCN(C/C=C/c3ccccc3)CC2)c1O	2.2	-2.1	-3.4	.	-33.6*	.	.
Cc1cc(C(N)=O)nn1-c1c(Cl)cc(Cl)cc1Cl	-3.4	.	.	2.9	-30.6*	-3.54	.
Cc1cc(C(=O)Nc2cccc3c2O[C@H](CN(C)S(=O)(=O)c2ccc(Cl)cc2)[C@H](C)CN([C@@H](C)CO)C3=O)n(C)n1	4.2	2.7	-5.7[16.7 µM]	0.6	-24.5*	-20.1	?
O=C(Nc1ccc(Cl)c(Cl)c1)c1ccc(Cl)c(Cl)c1	10.4	-0.9	.	0.5	-17.1*	-16.8	-6.56
COc1ccc(CN2C[C@@H](C)[C@@H](OC)CN(C)C(=O)c3cc(NC(=O)c4nc5ccccc5s4)ccc3OC[C@@H]2C)cc1	1.0	0.1	.	-0.2	-6.4	.	.
CSCCC(NS(=O)(=O)c1ccccc1)C(=O)OCc1nc2ccsc2c(=O)[nH]1 (stereo not drawn)	6.7	21.5	.	.	1.8	.	.
CCCNC(=O)[C@H]1[C@H](CO)[C@H]2Cn3c(ccc(/C=C/c4ccccc4)c3=O)[C@@H]1N2C(=O)c1ccccc1	-0.5	-0.2	-4.3[16.7 µM]	-1.6	-4.3	.	.
COc1ccc(-n2c(SCC(=O)N3CCOCC3)nc(O)cc2=O)cc1	14.2	-0.8	.	-0.2	8.8	.	.
Cc1ccc(S(=O)(=O)N(C)C[C@H]2Oc3c(NS(=O)(=O)c4c(C)noc4C)cccc3C(=O)N([C@H](C)CO)C[C@H]2C)cc1	-6.1	-1.3	-1.5[16.7 µM]	-0.1	-4.1	.	.
CCN(CC)CCN(C(=O)c1ccc2c(c1)CCCC2)c1nc2ccc(F)cc2s1	5.2	.	5.5	.	-23.4*	-12.7	.
CCc1c(-c2ccccc2)ncn1Cc1cccc(-c2ccccc2)c1	0.6	.	.	-0.2	-29.0	.	.
c1ccc2c(c1)CCc1ccccc1C2=C1CCNCC1	-2.1	.	.	0.0	-36.4*	.	.
COCC(=O)N1[C@H](CO)[C@H](c2ccccc2)C12CN(C(=O)Cc1ccccn1)C2	-0.7	.	.	0.0	11.4	.	.
C[C@@H]1CCCCO[C@H](CN(C)Cc2ccc(C(F)(F)F)cc2)[C@H](C)CN([C@@H](C)CO)C(=O)c2cc(NC(=O)CCC(F)(F)F)ccc2O1	-2.7	5.0	-14.5[16.7 µM]	?	3.4	.	.
